Laboratory results taken from ChEMBL document CHEMBL1123985, “Oral absorption of cephalosporin antibiotics. 1. Synthesis, biological properties, and oral bioavailability of 7-(arylacetamido)-3-chloro cephalosporins in animals” (J Med Chem, 1988).
≈ marks a conversion by molar mass, not a printed value.

Legend:
Haemophilus influenzae [1] = assay: Minimum inhibitory concentration against sens CL strain of Haemophilus influenzae; format: functional
[2] = Dose in urine (24-h urine excretion) in female mongrel dogs after iv administration of single 15 mg/kg dose; format: ADME, organism-based, Canis lupus familiaris; set-up: dose 15 mg/kg, route intravenous; conditions: dog
Method in brief: (§1)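 Female mongrel dogs (n=6), bladder catheter; urine collected at intervals after single 15 mg/kg iv or oral solution dose, frozen; antibiotic activity by disk-plate agar diffusion against E. coli MB 3804 with standards in pH 6.0 buffer; percent of dose recovered in urine.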

[3] = system: Staphylococcus epidermidis; assay: Minimum inhibitory concentration against 222 strain of Staphylococcus epidermidis; format: functional
Canis familiaris [4] = assay: Area under plasma concentration vs time curve observed in female mongrel dogs after, iv administration of single 15 mg/kg dose; format: ADME, organism-based, Canis lupus familiaris; set-up: dose 15 mg/kg, route intravenous; conditions: dog, in vivo
Method in brief: (§2)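 Six female mongrel dogs (14-23 kg) fasted overnight, bladder catheterized; single 15 mg/kg solution doses by stomach tube (in water, total 500 mL) or cephalic vein (saline or pH 6.0 NaCl/phosphate/acetate buffer). Plasma sampled at intervals; activity by disk-plate agar diffusion against E. coli MB 3804, standards in dog serum or buffer. AUC μg min/mL, mean ± SEM; BA from iv vs po AUC and urinary recovery.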

[5] = Bioavailability in rat; format: ADME, organism-based; conditions: in vivo
Method in brief: (§3)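 Male Wistar rats (200-300 g), jugular-cannulated, upper GI emptied by light cycle; 20 mg/kg in saline (6 mg/mL) sc or orally. Urine collected in wire-bottom cages, assayed by B. subtilis agar well method. Mean ± SD recovery with N and range; bioavailability = oral over mean sc recovery.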

[6] = Compound was tested for percent of oral bioavailability in mice; 56-74; format: ADME, organism-based; conditions: mouse, in vivo, read-out: Bioavailabiility
Method in brief: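 Male Cox mice given water and liquid diet overnight; 20 mg/kg in saline (2 mg/mL) sc or orally; urine from collection cages plus bladder contents over 2 h; activity by agar well assay with Bacillus subtilis ATCC 6633. Bioavailability from percent dose excreted in urine after oral vs parenteral dosing.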

Haemophilus influenzae [7] = assay: Minimum inhibitory concentration against res 76 strain of Haemophilus influenzae; format: functional
[8] = Oral bioavailability in Rhesus monkey; format: ADME, organism-based, Macaca mulatta; conditions: in vivo
Method in brief: (§4)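 Rhesus monkeys, adult males, six animals per compound, each given drug orally and iv; fasted overnight. Single 30 mg/kg solution doses, by nasogastric tube (in water) or saphenous vein (in isotonic lactated Ringer). Plasma sampled at intervals, frozen at -70 °C, antibacterial activity by microbiological assay. AUC in μg min/mL; oral bioavailability from oral vs iv AUC.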

[9] = Mean plasma levels in rats at a time 5 min after iv administration of 100 mg/kg of probenecid 5 min prior to test compound; format: ADME, organism-based; set-up: dose 100 mg/kg, route intravenous; conditions: rat, read-out: Plasma levels
Method in brief: (§5)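 Rats, jugular vein cannulated (two per group), test compound iv 20 mg/kg; probenecid 100 mg/kg iv 5 min before in treated groups. Heparinized plasma sampled at 5, 20, 40 min and 1, 2, 3 h, assayed microbiologically (B. subtilis agar well). AUC 0-3 h in μg min/mL; half-life in min.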

Klebsiella pneumoniae = assay: Minimum inhibitory concentration against X68 strain of Klebsiella pneumoniae; format: functional
[10] = Mean plasma levels in rats 40 min after iv administration of 100 mg/kg of probenecid 5 min prior to test compound; format: ADME, organism-based; set-up: dose 100 mg/kg, route intravenous; conditions: rat, read-out: Plasma levels; method in brief: as §5
Streptococcus pneumoniae [11] = assay: Minimum inhibitory concentration against Park strain of Streptococcus pneumoniae
Staphylococcus aureus [12] = assay: Minimum inhibitory concentration against 3055 strain of Staphylococcus aureus
Staphylococcus aureus [13] = assay: Minimum inhibitory concentration against X1.1 strain of Staphylococcus aureus; format: functional
Klebsiella aerogenes = assay: Minimum inhibitory concentration against EB17 strain of Enterobacter aerogenes; format: functional
[14] = Area under plasma concentration vs time curve observed in rats for 0-3 h; format: ADME; set-up: time < 3 hr; conditions: rat; method in brief: as §5
[15] = Percent of urinary recovery in rats after, sc administration of single 20 mg/kg dose in solution (N,range); format: ADME, organism-based; set-up: dose 20 mg/kg, route subcutaneous; conditions: rat, urine, read-out: Recovery; method in brief: as §3
[16] = Area under plasma concentration vs time curve observed in Rhesus monkeys after, iv administration of single 30 mg/kg dose; format: ADME, organism-based, Macaca mulatta; set-up: dose 30 mg/kg, route intravenous; conditions: rhesus monkey; method in brief: as §4
Escherichia coli = assay: Minimum inhibitory concentration against EC14 strain Escherichia coli; format: functional
[17] = Mean plasma levels in rats 20 min after iv administration of 100 mg/kg of probenecid 5 min prior to test compound; format: ADME, organism-based; set-up: dose 100 mg/kg, route intravenous; conditions: rat, read-out: Plasma levels; method in brief: as §5
[18] = Percent of urinary recovery in rats after, oral administration of single 20 mg/kg dose in solution (N,range); format: ADME, organism-based; set-up: dose 20 mg/kg, route oral; conditions: rat, urine, read-out: Recovery; method in brief: as §3
[19] = Half-life of the compound; format: ADME; method in brief: as §5
[20] = Mean plasma levels in rats 2 hr after iv administration of 100 mg/kg of probenecid 5 min prior to test compound; format: ADME, organism-based; set-up: dose 100 mg/kg, route intravenous; conditions: rat, read-out: Plasma levels; method in brief: as §5
Streptococcus pyogenes [21] = assay: Minimum inhibitory concentration against Streptococcus pyogenes C203; format: functional
Salmonella = assay: Minimum inhibitory concentration against X514 strain of Salmonella; format: functional
[22] = Oral bioavailability in dog (female mongrel); format: ADME, organism-based, Canis lupus familiaris; conditions: in vivo; method in brief: as §2
[23] = Mean plasma levels in rats 3h after intravenous administration of 20 mg/kg of compound; format: ADME, organism-based; set-up: dose 20 mg/kg, route intravenous; conditions: rat, read-out: Plasma levels; method in brief: as §5
[24] = Mean plasma levels in rats 1 hr after iv administration of 100 mg/kg of probenecid 5 min prior to test compound; format: ADME, organism-based; set-up: dose 100 mg/kg, route intravenous; conditions: rat, read-out: Plasma levels; method in brief: as §5
[25] = system: Staphylococcus epidermidis; assay: Minimum inhibitory concentration against Epil strain of Staphylococcus epidermidis; format: functional
Canis familiaris [26] = assay: Area under plasma concentration vs time curve observed in female mongrel dogs after, oral administration of single 15 mg/kg dose; format: ADME, organism-based, Canis lupus familiaris; set-up: dose 15 mg/kg, route oral; conditions: dog, in vivo; method in brief: as §2
[27] = Area under plasma concentration vs time curve observed in Rhesus monkeys after oral administration of single 30 mg/kg dose; format: ADME, organism-based, Macaca mulatta; set-up: dose 30 mg/kg, route oral; conditions: rhesus monkey; method in brief: as §4
Staphylococcus aureus [28] = assay: Minimum inhibitory concentration against S13E strain of Staphylococcus aureus; format: functional
[29] = Minimum inhibitory concentration against N9 strain of Shigella sonnei; format: functional
Streptococcus pneumoniae [30] = assay: Minimum inhibitory concentration against park strain of Streptococcus pneumoniae
Streptococcus pyogenes [31] = assay: Minimum inhibitory concentration against C203 strain of Streptococcus pyogenes
Staphylococcus aureus [32] = assay: Minimum inhibitory concentration against V41 strain of Staphylococcus aureus; format: functional
[33] = Dose in urine (24-h urine excretion) in female mongrel dogs after oral administration of single 15 mg/kg dose; format: ADME, organism-based, Canis lupus familiaris; set-up: dose 15 mg/kg, route oral; conditions: dog; method in brief: as §1

Question: What does the source list for `O=C(COc1ccccc1)N[C@@H]1C(=O)N2C(C(=O)O)=C(Cl)CS[C@H]12`?
Answer: MIC (Haemophilus influenzae [1]): 1 µg/mL (≈ 2.71 µM); dose excreted [2]: 48%; MIC [3]: 0.25 µg/mL (≈ 0.678 µM); AUC (Canis familiaris [4]): 57500 ng·h/mL; bioavailability [5]: 23.1%; bioavailability [6]: 56%; MIC (Haemophilus influenzae [7]): 2 µg/mL (≈ 5.42 µM); bioavailability [8]: 13.1%; concentration at 5 min [9]: 66000 ng/mL; MIC (Klebsiella pneumoniae): 128 µg/mL (≈ 347 µM); concentration at 40 min [10]: 25200 ng/mL; MIC (Streptococcus pneumoniae [11]): 0.125 µg/mL (≈ 0.339 µM); MIC (Staphylococcus aureus [12]): 0.25 µg/mL (≈ 0.678 µM); MIC (Staphylococcus aureus [13]): 0.25 µg/mL (≈ 0.678 µM); MIC (Klebsiella aerogenes): > 128 µg/mL; AUC at 3 h [14]: 51400 ng·h/mL; dose excreted [15]: 43.8%; AUC [16]: 38000 ng·h/mL; MIC (Escherichia coli): 64 µg/mL (≈ 174 µM); concentration at 20 min [17]: 39100 ng/mL; dose excreted [18]: 10.1%; half-life [19]: 30 min; concentration at 2 h [20]: 4600 ng/mL; MIC (Streptococcus pyogenes [21]): 0.125 µg/mL (≈ 0.339 µM); MIC (Salmonella): > 128 µg/mL; bioavailability [22]: 30%; concentration at 3 h [23]: 500 ng/mL; concentration at 1 h [24]: 18400 ng/mL; MIC [25]: 4 µg/mL (≈ 10.8 µM); AUC (Canis familiaris [26]): 16700 ng·h/mL; AUC [27]: 5000 ng·h/mL; MIC (Staphylococcus aureus [28]): 16 µg/mL (≈ 43.4 µM); MIC [29]: > 128 µg/mL; MIC (Streptococcus pneumoniae [30]): 0.06 µg/mL (≈ 0.163 µM); MIC (Streptococcus pyogenes [31]): 0.06 µg/mL (≈ 0.163 µM); MIC (Staphylococcus aureus [32]): 8 µg/mL (≈ 21.7 µM); dose excreted [33]: 18%
